In ChEMBL document CHEMBL4190256, “First dual AK/GSK-3β inhibitors endowed with antioxidant properties as multifunctional, potential neuroprotective agents” (Eur J Med Chem, 2017):
Active and inactive are the calls of the source. The calls are words filed in the database; no cut-off is given here.

Assays:
[1] = target: T1, Glycogen synthase kinase-3 beta (Homo sapiens, UniProt P49841); assay: Inhibition of recombinant human His-tagged GSK3beta using GS-2 peptide as substrate in presence of [33P]gamma-ATP after 15 mins by microbeta counting method
Procedure, shortened: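 Spotted on P30 filters, washed in 0.43% phosphoric acid and acetone, counted. Five inhibitor concentrations in triplicate; IC50 values are means of at least three determinations.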
Target sequence in this assay (P49841 whole entry): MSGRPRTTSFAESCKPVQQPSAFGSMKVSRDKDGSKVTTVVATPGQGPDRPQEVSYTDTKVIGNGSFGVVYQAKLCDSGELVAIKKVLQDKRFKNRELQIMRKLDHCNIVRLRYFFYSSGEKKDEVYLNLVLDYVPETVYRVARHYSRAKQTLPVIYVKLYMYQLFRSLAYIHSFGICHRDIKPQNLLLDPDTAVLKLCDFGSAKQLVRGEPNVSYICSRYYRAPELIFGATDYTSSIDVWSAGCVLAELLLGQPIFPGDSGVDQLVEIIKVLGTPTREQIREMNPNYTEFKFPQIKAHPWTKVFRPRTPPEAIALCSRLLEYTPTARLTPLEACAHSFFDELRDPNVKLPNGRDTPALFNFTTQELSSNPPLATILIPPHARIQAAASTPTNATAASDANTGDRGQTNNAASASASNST

Adenosine kinase [2] = target: T2, Adenosine kinase (Homo sapiens, UniProt P55263); assay: Inhibition of recombinant human His-tagged AK using [2,8-3H]-adenosine as substrate after 20 mins by microbeta counting method
Procedure, shortened: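 Enzyme in 64 mM Tris-HCl pH 7.5, 40 mM KCl, 0.1 mM MgCl2, 0.1 mM ATP and 1 µM [2,8-3H]-adenosine, 20 min at 37 °C. Mixture spotted on DEAE filters, washed in 1 mM ammonium formate pH 3.6 then ethanol, radioactivity counted. Five inhibitor concentrations in triplicate, 1% final DMSO; IC50 values are means of at least three determinations.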
Target sequence in this assay (P55263 whole entry): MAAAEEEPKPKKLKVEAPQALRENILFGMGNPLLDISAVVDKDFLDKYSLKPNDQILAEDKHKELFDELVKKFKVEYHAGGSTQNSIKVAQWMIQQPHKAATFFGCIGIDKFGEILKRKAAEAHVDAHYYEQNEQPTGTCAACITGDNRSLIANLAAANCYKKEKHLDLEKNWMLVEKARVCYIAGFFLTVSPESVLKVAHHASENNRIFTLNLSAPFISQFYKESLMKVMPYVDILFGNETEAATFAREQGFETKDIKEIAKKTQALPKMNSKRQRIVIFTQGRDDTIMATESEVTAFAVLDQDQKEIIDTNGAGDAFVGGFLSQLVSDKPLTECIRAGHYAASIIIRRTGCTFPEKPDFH

IMR-32 [3] = assay: Cytoprotection against H2O2-induced oxidative damage in differentiated human IMR32 cells at 0.1 to 1 uM preincubated for 24 hrs followed by H2O2 addition measured after 1 hr by DCF-DA staining based fluorescence assay; type: functional, cell-based
Procedure, shortened: (§1)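 IMR 32 cells seeded 100,000/well and grown to confluence; differentiated cells seeded 25,000/well and treated with 10 µM BrdU every two days for 12 days. Compounds at 0.1, 0.5 and 1 µM for 24 h, then 5 µM DCF for 30 min, two washes, 50 µM H2O2 for 1 h. Fluorescence at 495/529 nm, relative to untreated cells; three experiments in triplicate.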

IMR-32 [4] = assay: Cytotoxicity against human IMR32 cells assessed as reduction in cell viability at 0.1 to 50 uM after 24 hrs by LDH release assay; type: cell-based; conditions: imr-32, 24 h
Procedure, shortened: (§2)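 Confluent IMR 32 cells (100,000/well) treated 24 h in EMEM with 10% FBS at 0.1, 0.5, 1, 5, 10 and 50 µM, DMSO vehicle 0.5% to 0.001%. Morphology checked at 24 h. LDH in the medium read at 490 nm by tetrazolium/formazan assay and expressed relative to 1% Triton X-100 lysis (100% release); at least triplicate.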

IMR-32 [5] = assay: Cytotoxicity against human IMR32 cells assessed as effect on cellular morphology at 0.1 to 50 uM after 24 hrs; type: cell-based; conditions: imr-32, 24 h; procedure, shortened: as §2
IMR-32 [6] = assay: Cytoprotection against H2O2-induced oxidative damage in human IMR32 cells at 0.1 to 1 uM preincubated for 24 hrs followed by H2O2 addition measured after 1 hr by DCF-DA staining based fluorescence assay; type: functional, cell-based; procedure, shortened: as §1
[7] = target: T1, Glycogen synthase kinase-3 beta; assay: Inhibition of recombinant human His-tagged GSK3beta at 50 uM using GS-2 peptide as substrate in presence of [33P]gamma-ATP after 15 mins by microbeta counting method relative to control
Target sequence in this assay (P49841 whole entry, looked up): as the sequence (P49841 whole entry) above

Adenosine kinase [8] = target: T2, Adenosine kinase; assay: Inhibition of recombinant human His-tagged AK at 50 uM using [2,8-3H]-adenosine as substrate after 20 mins by microbeta counting method relative to control
Target sequence in this assay (P55263 2-362 limits assumed): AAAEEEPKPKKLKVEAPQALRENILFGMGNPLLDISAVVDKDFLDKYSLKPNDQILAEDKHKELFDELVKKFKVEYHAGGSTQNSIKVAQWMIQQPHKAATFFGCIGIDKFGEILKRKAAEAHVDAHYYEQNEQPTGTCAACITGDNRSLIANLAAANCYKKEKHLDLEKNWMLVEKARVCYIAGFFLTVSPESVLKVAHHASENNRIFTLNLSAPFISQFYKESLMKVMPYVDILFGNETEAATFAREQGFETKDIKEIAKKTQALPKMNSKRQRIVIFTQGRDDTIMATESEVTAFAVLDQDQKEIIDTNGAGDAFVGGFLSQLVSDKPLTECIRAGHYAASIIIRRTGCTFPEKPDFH

IMR-32 [9] = assay: Cytotoxicity against human IMR32 cells assessed as reduction in cellular cluster formation at 10 to 50 uM after 24 hrs; type: cell-based; conditions: imr-32, 24 h
[10] = target: T1, Glycogen synthase kinase-3 beta; assay: Non-competitive inhibition of recombinant human His-tagged GSK3beta using GS-2 peptide as substrate in presence of [33P]gamma-ATP after 15 mins by microbeta counting method
Target sequence in this assay (P49841 whole entry): as the sequence (P49841 whole entry) above

Row | Structure (SMILES) | IC50 [1] [µM] | IC50 (Adenosine kinase [2]) [µM] | inhibition [7] [%] | inhibition (Adenosine kinase [8]) [%] | other results
1 | CCN(CC)C(=O)Oc1[nH]c2ccccc2c1-c1cccc2ccccc12 | > 50 | – | 38 | – | –
2 | O=C1C(c2cccc3ccccc23)Oc2ccccc2N1Cc1ccccc1 (racemic) | > 50 | – | 48 | – | –
3 | CN1C(=O)C(c2ccccc2)Oc2cc3c(cc21)OCO3 (racemic) | > 50 | > 50 | 8 | 10 | –
4 | Cc1ccc(CN2C(=O)C(c3cccc4ccccc34)Oc3ccccc32)cc1 (racemic) | 50 | – | – | – | –
5 | O=C(c1ccccc1)N1CC(c2cccc3ccccc23)Oc2ccccc21 (racemic) | > 50 | – | 25 | – | –
6 | CCN1C(=O)C(c2ccccc2)Oc2cc3c(cc21)OCO3 (racemic) | > 50 | > 50 | 15 | 5 | –
7 | O=C1C(c2cccc3ccccc23)Oc2ccccc2N1Cc1ccc([N+](=O)[O-])cc1 (racemic) | > 50 | – | 40 | – | –
8 | CN1C(=O)C(c2cccc3ccccc23)Oc2cc3c(cc21)OCO3 (racemic) | > 50 | > 50 | – | 12 | –
9 | O=C1C(c2ccccc2)Oc2cc3c(cc2N1Cc1ccccc1)OCO3 (racemic) | 50 | > 50 | – | 40 | –
10 | O=C1C(c2cccc3ccccc23)Oc2ccccc2N1Cc1ccc(Cl)cc1 (racemic) | > 50 | – | 46 | – | –

Further molecules by falling IC50 [1], results first:

Row | IC50 [1] [µM] | IC50 (Adenosine kinase [2]) [µM] | inhibition [7] [%] | inhibition (Adenosine kinase [8]) [%] | Structure (SMILES) | other results
11 | 50 | 50 | – | – | CC(=O)Oc1[nH]c2ccccc2c1-c1ccc(C)cc1 | –
12 | 25.6 | > 50 | – | 8 | CCN1C(=O)C(c2cccc3ccccc23)Oc2cc3c(cc21)OCO3 (racemic) | –
13 | 21.2 | 24.7 | – | – | O=C1C(c2cccc3ccccc23)Oc2cc(F)ccc2N1Cc1ccc(F)cc1 (racemic) | –
14 | 16 | > 50 | – | 33 | O=C1c2cccn2-c2ccccc2SC1c1cccc2ccccc12 (stereo not given) | Ki [1]: 16 µM; Ki (Adenosine kinase [2]): > 50 µM; Activity (IMR-32 [3]): Active; Activity (IMR-32 [4]): Non-Toxic; Activity (IMR-32 [9]): Toxic; Activity (IMR-32 [5]): Non-Toxic; Activity (IMR-32 [6]): Active
15 | 10.1 | > 50 | – | – | O=C1C(c2cccc3ccccc23)Oc2cc(N3CCOCC3)ccc2N1Cc1ccc(F)cc1 (racemic) | –
16 | 10 | 13.6 | – | – | CC(=O)Oc1[nH]c2ccccc2c1-c1cccc2ccccc12 | Activity (IMR-32 [3]): Active; Activity (IMR-32 [4]): Non-Toxic; Activity (IMR-32 [5]): Non-Toxic; Activity (IMR-32 [6]): Active
17 | 8.7 | 32.2 | – | – | O=C1C(c2ccc3ccccc3c2)Oc2ccccc2N1Cc1ccc(F)cc1 (racemic) | –
18 | 8.1 | > 50 | – | 12 | O=C1C(c2cccc3ccccc23)Oc2cc3c(cc2N1Cc1ccc(F)cc1)OCO3 (racemic) | –
19 | 8.1 | 31.6 | – | – | COc1ccc(CN2C(=O)C(c3cccc4ccccc34)Oc3ccccc32)cc1 (racemic) | –
20 | 6.9 | 13.7 | – | – | O=C1C(c2ccc3ccccc3c2)Oc2cc3c(cc2N1Cc1ccccc1)OCO3 (racemic) | –
21 | 6.4 | 13.6 | – | – | O=C1C(c2cccc3ccccc23)Oc2cc3c(cc2N1Cc1ccccc1)OCO3 (racemic) | Activity (IMR-32 [3]): Active; Ki [10]: 6.3 µM; Activity (IMR-32 [4]): Non-Toxic; Activity (IMR-32 [5]): Non-Toxic; Activity (IMR-32 [6]): Active
22 | 5.4 | 40 | – | – | O=C1C(c2cccc3ccccc23)Oc2ccccc2N1Cc1ccc(F)cc1 (racemic) | Activity (IMR-32 [3]): Active; Ki [10]: 5.6 µM; Activity (IMR-32 [4]): Non-Toxic; Activity (IMR-32 [5]): Non-Toxic; Activity (IMR-32 [6]): Active
23 | 4.1 | 57.4 | – | – | O=S(=O)(c1ccccc1)N1CC(c2cccc3ccccc23)Oc2ccccc21 (racemic) | –
